≈ marks a conversion by molar mass, not a printed value.
How the values were obtained:
Staphylococcus aureus [1] = test: In vitro antibacterial activity against ciprofloxacin-resistant Staphylococcus aureus (CRSA); type: functional
Staphylococcus aureus [2] = test: In vitro antibacterial activity against Staphylococcus aureus; type: functional
Streptococcus pyogenes [3] = test: In vitro antibacterial activity against Streptococcus pyogenes ATTCC8668
Staphylococcus aureus [4] = test: In vitro antibacterial against methicillin-susceptible Staphylococcus aureus (MSSA); type: functional
Staphylococcus aureus [5] = test: In vitro antibacterial activity against methicillin-resistant Staphylococcus aureus (MRSA); type: functional
Enterococcus faecium = test: In vitro antibacterial activity against vancomycin-resistant Enterococcus faecium C6487
[6] = tested on: Staphylococcus epidermidis; test: In vitro antibacterial activity against Staphylococcus epidermis ATCC 1228; type: functional
Procedure, shortened: (§1)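 MIC by agar dilution on Mueller–Hinton agar, inoculum 10⁴ CFU/spot. Reported in μg/mL.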

Enterococcus faecalis [7] = test: In vitro antibacterial activity against Enterococcus faecalis C6301 (E. f. 1); type: functional; procedure, shortened: as §1
Streptococcus pyogenes [8] = test: In vitro antibacterial activity against Streptococcus pyogenes C6003
[9] = tested on: Staphylococcus epidermidis; test: In vitro antibacterial activity against Staphylococcus epidermis C2235; type: functional; procedure, shortened: as §1
Enterococcus faecalis [10] = test: In vitro antibacterial activity against Enterococcus faecalis C6291 (E. f. 1); type: functional; procedure, shortened: as §1

| SMILES | MIC (Staphylococcus aureus [1]) [µg/mL] | MIC (Staphylococcus aureus [2]) [µg/mL] | MIC (Streptococcus pyogenes [3]) [µg/mL] | MIC (Staphylococcus aureus [4]) [µg/mL] | MIC (Staphylococcus aureus [5]) [µg/mL] | MIC (Enterococcus faecium) [µg/mL] | MIC [6] [µg/mL] | MIC (Enterococcus faecalis [7]) [µg/mL] | MIC (Streptococcus pyogenes [8]) [µg/mL] | MIC [9] [µg/mL] | MIC (Enterococcus faecalis [10]) [µg/mL] |
| --- | --- | --- | --- | --- | --- | --- | --- | --- | --- | --- | --- |
| CO/N=C(\C)C=C1CCN(c2ccc(N3C[C@H](CNC(C)=O)OC3=O)cc2F)CC1 | 16 (≈ 38.2 µM) | 16 (≈ 38.2 µM) | 2 (≈ 4.78 µM) | 16 (≈ 38.2 µM) | 8 (≈ 19.1 µM) | 4 (≈ 9.56 µM) | 8 (≈ 19.1 µM) | 8 (≈ 19.1 µM) | 8 (≈ 19.1 µM) | 8 (≈ 19.1 µM) | 8 (≈ 19.1 µM) |
| CC(=O)NC[C@H]1CN(c2ccc(N3CCC(=C(C#N)C#N)CC3)c(F)c2)C(=O)O1 | 4 (≈ 10.1 µM) | 2 (≈ 5.03 µM) | 1 (≈ 2.52 µM) | 4 (≈ 10.1 µM) | 2 (≈ 5.03 µM) | 4 (≈ 10.1 µM) | 1 (≈ 2.52 µM) | 2 (≈ 5.03 µM) | 4 (≈ 10.1 µM) | 2 (≈ 5.03 µM) | 4 (≈ 10.1 µM) |
| CO/N=C/C=C1CCN(c2ccc(N3C[C@H](CNC(C)=O)OC3=O)cc2F)CC1 | 4 (≈ 9.89 µM) | 8 (≈ 19.8 µM) | 1 (≈ 2.47 µM) | 8 (≈ 19.8 µM) | 4 (≈ 9.89 µM) | 4 (≈ 9.89 µM) | 1 (≈ 2.47 µM) | 4 (≈ 9.89 µM) | 2 (≈ 4.95 µM) | 2 (≈ 4.95 µM) | 4 (≈ 9.89 µM) |
| CC(=O)NC[C@H]1CN(c2ccc(N3CCC(=CC(C)O)CC3)c(F)c2)C(=O)O1 (some centres not stated) | 8 (≈ 20.4 µM) | 8 (≈ 20.4 µM) | 2 (≈ 5.11 µM) | 16 (≈ 40.9 µM) | 4 (≈ 10.2 µM) | 4 (≈ 10.2 µM) | 2 (≈ 5.11 µM) | 4 (≈ 10.2 µM) | 8 (≈ 20.4 µM) | 4 (≈ 10.2 µM) | 8 (≈ 20.4 µM) |
| CC(=O)NC[C@H]1CN(c2ccc(N3CCC(=C/C=N/O)CC3)c(F)c2)C(=O)O1 | 8 (≈ 20.5 µM) | 8 (≈ 20.5 µM) | 2 (≈ 5.12 µM) | 8 (≈ 20.5 µM) | 4 (≈ 10.2 µM) | 4 (≈ 10.2 µM) | 1 (≈ 2.56 µM) | 4 (≈ 10.2 µM) | 4 (≈ 10.2 µM) | 4 (≈ 10.2 µM) | 4 (≈ 10.2 µM) |
| CC(=O)NC[C@H]1CN(c2ccc(N3CCC(=CC=O)CC3)c(F)c2)C(=O)O1 | 4 (≈ 10.7 µM) | 8 (≈ 21.3 µM) | 2 (≈ 5.33 µM) | 8 (≈ 21.3 µM) | 4 (≈ 10.7 µM) | 8 (≈ 21.3 µM) | 1 (≈ 2.66 µM) | 4 (≈ 10.7 µM) | 8 (≈ 21.3 µM) | 2 (≈ 5.33 µM) | 8 (≈ 21.3 µM) |
| CCOC(=O)C(C#N)=C1CCN(c2ccc(N3C[C@H](CNC(C)=O)OC3=O)cc2F)CC1 | 4 (≈ 9 µM) | 4 (≈ 9 µM) | 1 (≈ 2.25 µM) | 4 (≈ 9 µM) | 4 (≈ 9 µM) | 2 (≈ 4.5 µM) | 1 (≈ 2.25 µM) | 2 (≈ 4.5 µM) | 4 (≈ 9 µM) | 2 (≈ 4.5 µM) | 4 (≈ 9 µM) |
| CC(=O)NC[C@H]1CN(c2ccc(N3CCC(=C/C(C)=N/O)CC3)c(F)c2)C(=O)O1 | 8 (≈ 19.8 µM) | 8 (≈ 19.8 µM) | 1 (≈ 2.47 µM) | 8 (≈ 19.8 µM) | 4 (≈ 9.89 µM) | 4 (≈ 9.89 µM) | 1 (≈ 2.47 µM) | 4 (≈ 9.89 µM) | 4 (≈ 9.89 µM) | 4 (≈ 9.89 µM) | 4 (≈ 9.89 µM) |
| CC(=O)NC[C@H]1CN(c2ccc(N3CCC(=C(C#N)C#N)C3)c(F)c2)C(=O)O1 | 8 (≈ 20.9 µM) | 8 (≈ 20.9 µM) |  |  |  | 16 (≈ 41.7 µM) | 4 (≈ 10.4 µM) | 16 (≈ 41.7 µM) |  | 4 (≈ 10.4 µM) |  |
| CCOC(=O)/C(C#N)=C1/CCN(c2ccc(N3C[C@H](CNC(C)=O)OC3=O)cc2F)C1 | 16 (≈ 37.2 µM) | 16 (≈ 37.2 µM) |  |  |  | 16 (≈ 37.2 µM) | 8 (≈ 18.6 µM) | 32 (≈ 74.3 µM) |  | 8 (≈ 18.6 µM) |  |
| CCOC(=O)C(C)=C1CCN(c2ccc(N3C[C@H](CNC(C)=O)OC3=O)cc2F)CC1 | 8 (≈ 18.5 µM) | 16 (≈ 36.9 µM) | 4 (≈ 9.23 µM) | 16 (≈ 36.9 µM) | 8 (≈ 18.5 µM) | 8 (≈ 18.5 µM) | 4 (≈ 9.23 µM) | 8 (≈ 18.5 µM) | 16 (≈ 36.9 µM) | 8 (≈ 18.5 µM) | 8 (≈ 18.5 µM) |
| CC(=O)NC[C@H]1CN(c2ccc(N3CCC(=Cc4cc(-c5cccs5)no4)CC3)c(F)c2)C(=O)O1 | 16 (≈ 32.2 µM) | 32 (≈ 64.4 µM) | 2 (≈ 4.03 µM) | 16 (≈ 32.2 µM) | 16 (≈ 32.2 µM) | 16 (≈ 32.2 µM) | 4 (≈ 8.06 µM) | 16 (≈ 32.2 µM) | 16 (≈ 32.2 µM) | 8 (≈ 16.1 µM) | 16 (≈ 32.2 µM) |
| C/C(S)=N/C[C@H]1CN(c2ccc(N3CCC(=CC#N)CC3)c(F)c2)C(=O)O1 | 2 (≈ 5.15 µM) | 2 (≈ 5.15 µM) | 0.5 (≈ 1.29 µM) | 2 (≈ 5.15 µM) | 2 (≈ 5.15 µM) | 0.5 (≈ 1.29 µM) | 0.5 (≈ 1.29 µM) | 1 (≈ 2.57 µM) | 0.25 (≈ 0.644 µM) | 0.5 (≈ 1.29 µM) | 1 (≈ 2.57 µM) |
| CCOC(=O)C=C1CCN(c2ccc(N3C[C@H](CNC(C)=O)OC3=O)cc2F)CC1 | 8 (≈ 19.1 µM) | 16 (≈ 38.1 µM) | 2 (≈ 4.77 µM) | 16 (≈ 38.1 µM) | 8 (≈ 19.1 µM) | 8 (≈ 19.1 µM) | 4 (≈ 9.54 µM) | 8 (≈ 19.1 µM) | 8 (≈ 19.1 µM) | 8 (≈ 19.1 µM) | 8 (≈ 19.1 µM) |
| CC(=O)NC[C@H]1CN(c2ccc(N3CCC(=C(C)C#N)CC3)c(F)c2)C(=O)O1 | 2 (≈ 5.18 µM) | 2 (≈ 5.18 µM) | 0.5 (≈ 1.29 µM) | 2 (≈ 5.18 µM) | 2 (≈ 5.18 µM) | 1 (≈ 2.59 µM) | 0.5 (≈ 1.29 µM) | 2 (≈ 5.18 µM) | 2 (≈ 5.18 µM) | 2 (≈ 5.18 µM) | 2 (≈ 5.18 µM) |
| CC(=O)NC[C@H]1CN(c2ccc(N3CCC(=CC(C)OC(C)=O)CC3)c(F)c2)C(=O)O1 (some centres not stated) | 16 (≈ 36.9 µM) | 16 (≈ 36.9 µM) | 0.25 (≈ 0.577 µM) | 16 (≈ 36.9 µM) | 8 (≈ 18.5 µM) | 4 (≈ 9.23 µM) | 2 (≈ 4.61 µM) | 8 (≈ 18.5 µM) | 8 (≈ 18.5 µM) | 8 (≈ 18.5 µM) | 8 (≈ 18.5 µM) |
| CC(=O)NC[C@H]1CN(c2ccc(N3CC/C(=C(\C)C#N)C3)c(F)c2)C(=O)O1 | 1 (≈ 2.69 µM) | 1 (≈ 2.69 µM) |  |  |  | 2 (≈ 5.37 µM) | 1 (≈ 2.69 µM) | 4 (≈ 10.7 µM) |  | 1 (≈ 2.69 µM) |  |
| CC(=O)NC[C@H]1CN(c2ccc(N3CCC(=CC(=O)[O-])CC3)c(F)c2)C(=O)O1.[Na+] | 8 | 8 | 2 | 8 | 4 | 8 | 1 | 4 | 8 | 1 | 8 |
| CC(=O)NC[C@H]1CN(c2ccc(N3CC/C(=C/C#N)C3)c(F)c2)C(=O)O1 | 0.5 (≈ 1.4 µM) | 0.5 (≈ 1.4 µM) |  |  |  | 1 (≈ 2.79 µM) | 0.5 (≈ 1.4 µM) | 1 (≈ 2.79 µM) |  |  |  |
| CN[C@H](CC(C)C)C(=O)N[C@H]1C(=O)N[C@@H](CC(N)=O)C(=O)N[C@H]2C(=O)N[C@H]3C(=O)N[C@H](C(=O)N[C@H](C(=O)O)c4cc(O)cc(O)c4-c4cc3ccc4O)[C@H](O)c3ccc(c(Cl)c3)Oc3cc2cc(c3O[C@@H]2O[C@H](CO)[C@@H](O)[C@H](O)[C@H]2O[C@H]2C[C@](C)(N)[C@H](O)[C@H](C)O2)Oc2ccc(cc2Cl)[C@H]1O [VANCOMYCIN] |  |  | 0.12 (≈ 0.0828 µM) |  |  | > 32 |  | 1 (≈ 0.69 µM) |  |  | 2 (≈ 1.38 µM) |

Source: ChEMBL document CHEMBL1136089, “Synthesis and in vitro activity of new methylenepiperidinyl and methylenepyrrolidinyl oxazolidinone antibacterial agents” (Bioorg Med Chem Lett, 2003)
